Only some compounds are listed: those with a hit (about 4.9% of all), similar ones and a draw of the others.
NPY-Y1 PAM-ag: human NPY-Y1 potentiation or agonism, primary screen; P25929; NPY-Y1 expressing cells, potentiator/agonist activation; activation, % at 3.6 µM; 220,000 tested, 0.37% active; AID 1304; in the data active = activation above about 33%, passing the limit was not always enough;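 also: cells stimulated with NPY at EC10 then isoproterenol at EC100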
NPY-Y2 PAM-ag: potentiators or agonists of human neuropeptide Y receptor Y2 | P49146 | 220,000 tested, 0.45% active | cells expressing NPY-Y2, potentiator/agonist read-out | activation, % at 3.6 µM; in the data active = activation above about 27%;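 also: cells stimulated with NPY near EC25 plus isoproterenol at EC100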
Target sequence (P49146 whole entry, looked up): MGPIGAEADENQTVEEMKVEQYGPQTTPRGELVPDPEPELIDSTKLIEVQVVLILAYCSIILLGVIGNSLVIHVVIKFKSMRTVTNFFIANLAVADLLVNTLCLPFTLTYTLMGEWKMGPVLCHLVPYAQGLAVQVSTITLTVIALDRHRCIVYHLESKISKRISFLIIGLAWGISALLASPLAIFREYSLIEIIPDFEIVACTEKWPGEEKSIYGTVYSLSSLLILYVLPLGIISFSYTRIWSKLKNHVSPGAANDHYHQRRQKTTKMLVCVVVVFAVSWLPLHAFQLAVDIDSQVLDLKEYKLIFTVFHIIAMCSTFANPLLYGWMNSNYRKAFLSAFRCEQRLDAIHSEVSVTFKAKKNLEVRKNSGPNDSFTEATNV
NPY-Y1 antag: blocks the human neuropeptide Y Y1 receptor. P25929. HEK293-CNG Y1 cells, membrane potential fluorescence; NPY at EC95, then isoproterenol. AID 1040. inhibition, % at 3.6 µM. 200,000 tested, 1% active;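 active = inhibition above the campaign mean inhibition of all tested compounds plus 3 SD, cut at about 20% in these data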
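Material: HEK293 cells co-expressing NPY Y1 receptor and cyclic-nucleotide gated channel. Timing: compound incubation 1 h at room temperature, readout 45 min post-stimulation. Signal: fluorescence, membrane potential probe.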
WT yeast gro inh: growth inhibition of WT yeast, mitochondrial fusion screen. mitochondrial fusion phenotypic screen, WT strain. inhibition, % at 10 µM. 190,000 tested, 2.1% active; in the data active = inhibition above about 58%; tested in S. cerevisiae
NPY-Y2 antag: blocks the human neuropeptide Y Y2 receptor; NPY-Y2 expressing cells, antagonist mode; inhibition, % at 2.7 µM; 140,000 tested, 0.99% active; AID 793; in the data active = inhibition above about 17%
RAM inhibit: inhibitors of the yeast RAM network; S. cerevisiae dse1pr::URA3 reporter, 5-FOA growth OD615, 2 d; analog-sensitive cbk1-as2 kinase mutant strain; inhibition, % at 50 µM; 190,000 tested, 1.8% active; AID 868;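 active = inhibition above a set limit, 3 SD over mean compound inhibition, cut at about 8.4% in these data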;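 also: inhibition rescues growth on 5-FOA so higher OD means more RAM inhibition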
NPY-Y1 pot conf: human NPY-Y1 potentiation or agonism, confirmation. shares compounds with NPY-Y1 PAM-ag. cell-based NPY-Y1 potentiator/agonist assay. activation, % at 3.6 µM. 280 tested, 20% active. AID 1546; in the data active = activation above about 45%;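 also: cells challenged with NPY at its EC10 plus isoproterenol stimulus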
NPY-Y2 counter: NPY-Y2 potentiation or agonism as NPY-Y1 counter-screen. shares compounds with NPY-Y1 PAM-ag. HEK293-CNG cells, membrane-potential fluorescence (FLIPR), 1536-well. activation, % at 3.6 µM. 280 tested, 20% active. AID 1649; in the data active = activation above about 33%
NPY-Y1 agonist: human NPY-Y1 agonism as potentiator counter-screen; shares compounds with NPY-Y1 PAM-ag; HEK293 Y1-CNGC, membrane potential fluorescence, agonist mode; activation, % at 3.6 µM; 280 tested, 50% active;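 active = percent activation above the mean of DMSO-only control wells plus 3 SD of those wells, cut at about 18% in these data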;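 also: cells challenged with isoproterenol plus Ro 20-1724 with no NPY in test wells; Y1 agonism lowers isoproterenol-driven cAMP and reduces probe fluorescence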
NPY-Y2 agonist: human NPY-Y2 agonism as NPY-Y1 counter-screen. 280 tested, 67% active. HEK293 Y2-CNGC, membrane potential fluorescence, agonist mode. shares compounds with NPY-Y1 PAM-ag. AID 1698. activation, % at 3.6 µM;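 active = activation above the solvent-only control wells' mean plus 3 SD, cut at about 11% in these data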;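 also: agonism lowers cAMP so well fluorescence drops in active wells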
CNGC inh 2: counter-screen for NPY-Y1 potentiators or agonists: CNG channel inhibitors | 280 tested, 42% active | HEK293-CNG parental, isoproterenol cAMP, membrane potential fluorescence | inhibition, % at 3.6 µM | AID 1704 | shares compounds with NPY-Y1 PAM-ag;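 active = inhibition above the mean of stimulated solvent-only control wells plus 3 SD, cut at about 22% in these data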
A number is an active result; – = inactive; · = no result shown.

SMILES	NPY-Y1 PAM-ag	NPY-Y2 PAM-ag	NPY-Y1 antag	WT yeast gro inh	NPY-Y2 antag	RAM inhibit	NPY-Y1 pot conf	NPY-Y2 counter	NPY-Y1 agonist	NPY-Y2 agonist	CNGC inh 2
CCOC(=O)/C=C/C(=O)Nc1ccc(Oc2ccccc2)cc1	38.6	–	–	–	·	–	–	–	–	18.8	25.2
NS(=O)(=O)c1cc(C(=O)NCCc2ccccn2)ccc1Cl	95.6	–	·	·	·	·	–	–	–	–	–
COc1ccccc1Oc1ccc(-c2cnc3ccccc3n2)cc1[N+](=O)[O-]	46.6	–	–	–	·	–	–	–	37.6	20.6	–
O=C(Cn1cc(F)c(=O)[nH]c1=O)NCCO	–	–	–	–	·	–	·	·	·	·	·
COc1ccc(S(=O)(=O)N2CCCCC2)cc1NC(=S)Nc1ccccc1	–	–	–	–	–	–	·	·	·	·	·
CCc1nc(SCCO)c2oc3ccccc3c2n1	–	–	–	–	–	–	·	·	·	·	·
O=C1N(C2CCCC2)C[C@@H]2C[C@@H](c3cn[nH]c3-c3ccc(Cl)cc3)N3CCC[C@@]123	39.0	–	–	–	·	–	49.1	–	31.6	31.1	41.6
[O-]/C(=C(\C(=S)Nc1ccc(SC(F)F)cc1)[n+]1ccccc1)c1cc(Cl)ccc1Cl	47.0	–	–	–	·	–	61.5	34.9	38.5	25.0	48.8
Cc1nnc(SCC(=O)Nc2cc(S(=O)(=O)N3CCCC3)ccc2Cl)s1	–	–	·	·	·	·	·	·	·	·	·
C[C@H](NC(=O)c1nc[nH]c1C(=O)NCCCCCNC(=O)OC(C)(C)C)C(=O)OCc1ccccc1	–	–	–	–	·	–	·	·	·	·	·
C(=Nc1ccc(Nc2ccccc2)cc1)c1ccc2ccccc2c1	45.9	–	–	–	–	–	–	–	–	–	–
Cc1ccccc1OCC(O)CN1CCN(CC(O)COc2ccccc2C)CC1 (configuration not stated)	40.1	–	–	–	·	–	–	–	31.1	15.6	–
CCN(CC)C(=O)c1ccccc1NS(C)(=O)=O	37.0	–	–	–	·	–	–	–	–	–	–
CCN1C(=O)/C(=C/N2CCc3ccccc3C2)SC1=S	–	–	·	·	·	·	·	·	·	·	·
O=C1SCCC1NC(=O)C(c1ccccc1)c1ccccc1 (configuration not stated)	–	–	·	·	·	·	·	·	·	·	·
N#C/C(=C(/O)c1cc2ccccc2o1)c1nc2ccccc2s1	49.1	–	·	·	·	·	–	–	–	10.5	–
Cc1c(C(=O)Oc2ccc(Cl)cc2)n(C)oc1=O	–	–	·	·	·	·	·	·	·	·	·
CC(CN1CCCCC1)OC(=O)c1ccc(Cl)cc1Cl (configuration not stated)	–	–	–	–	–	–	·	·	·	·	·
Cc1ccccc1C(=O)NCC(=O)NNC(=S)NC(=O)c1ccccc1	–	–	–	–	–	–	·	·	·	·	·
COc1cccc(CN(C)C(=O)c2cc(COc3c(F)cccc3F)on2)c1	–	–	–	–	·	–	·	·	·	·	·
CCN1CCCC1CNC(=O)c1ccc(Sc2ccccc2Cl)c([N+](=O)[O-])c1 (configuration not stated)	36.1	–	–	–	·	–	–	–	22.6	30.3	34.3
CCc1c(C)nc2cc(-c3ccc(OC)c(OC)c3)nn2c1N1CCCC1	–	–	–	–	–	–	·	·	·	·	·
Cc1cc(C)c(/C([O-])=C(/C(=S)Nc2ccc(SC(F)F)cc2)[n+]2ccccc2)cc1C	40.2	–	–	–	·	–	69.2	46.6	51.8	52.1	55.5
CCOC(=O)N1CCN(C(=O)CN(C2CCCCC2)S(=O)(=O)c2c(C)cc(C)cc2C)CC1	70.9	–	–	–	–	–	–	–	–	–	–
O=C(/C=C/c1ccccc1)Oc1ccccc1C(=S)N1CCOCC1	–	–	–	–	·	–	·	·	·	·	·
SMILES	NPY-Y1 PAM-ag	NPY-Y2 PAM-ag	NPY-Y1 antag	WT yeast gro inh	NPY-Y2 antag	RAM inhibit	NPY-Y1 pot conf	NPY-Y2 counter	NPY-Y1 agonist	NPY-Y2 agonist	CNGC inh 2
CCCC[C@@H]1CNC(=S)N1CCCc1cc(OC)c(OC)c(OC)c1	–	–	–	–	·	–	·	·	·	·	·
CCOC(=O)c1c(C)nc2c(c1-c1cc(OC)ccc1OC)C(=O)c1ccccc1-2	–	–	–	–	–	–	·	·	·	·	·
O=C1c2ccccc2C(=O)c2c([N+](=O)[O-])ccc(O)c21	52.3	–	·	·	·	·	–	42.8	29.3	33.3	36.1
COCCOC(=O)c1c(C)nc(SCC(=O)Nc2ccc(OC)cc2)c(C#N)c1-c1ccco1	–	–	–	–	–	–	·	·	·	·	·
Brc1ccc(C=Nc2ccc(Nc3ccccc3)cc2)s1	40.4	–	–	–	–	–	–	–	–	16.8	–
O=C(c1ccc(C(F)(F)F)cc1)N1CCC(=O)N(C(COCc2ccc(C(F)(F)F)cc2)Cc2ccccc2)CC1 (configuration not stated)	–	–	–	–	–	–	·	·	·	·	·
O=C(Nc1ccc(Oc2ccc(Cl)cc2)cc1)c1ncn[nH]1	–	–	–	–	–	–	·	·	·	·	·
CCn1cc(C(=O)N2CCc3ccccc32)c(=O)c2cc(S(=O)(=O)N(C)C3CCCCC3)ccc21	51.4	–	–	83.3	–	–	–	–	–	–	–
Cc1cc(C)c(NC(=O)c2ccc(CN3CCc4ccccc4C3)cc2)c(C)c1	56.7	–	–	–	–	–	–	–	–	–	–
Cc1ccccc1Nc1nnc(SCC2CCCCO2)s1 (configuration not stated)	–	–	–	–	–	–	·	·	·	·	·
Nc1ccc(S(=O)(=O)Nc2nc(-c3ccccc3)cc(-c3ccccc3)n2)cc1	–	–	·	·	·	·	·	·	·	·	·
N/C(=N\OC(=O)/C=C/c1ccccc1)c1ccccc1	105.4	–	–	–	–	–	–	–	–	–	–
CSc1ccc(C2NC(=O)c3c(sc4c3CCN(C)C4)N2)cc1 (configuration not stated)	42.0	–	–	–	–	–	–	–	–	–	–
CCOC(=O)C(C)(C)N(Cc1cccc(C)c1)S(=O)(=O)c1ccc(Cl)c([N+](=O)[O-])c1	66.0	–	–	–	–	11.1	–	–	38.7	30.7	46.1
Cc1nc(-c2cccc(-c3noc(C)n3)c2)no1	38.4	–	–	–	–	–	–	–	–	–	–
Cc1ccc(NCc2n[nH]c(=S)n2Cc2ccccc2)cc1Cl	45.2	–	–	67.4	·	–	–	–	–	–	–
CC(=O)Nc1ccc(S(=O)(=O)NCCC(=O)NCCc2ccc(F)cc2)cc1	61.9	–	–	–	–	–	–	–	–	–	–

Compound activity deposited in PubChem by several laboratories.
